UPR CHOP act – activators of apoptotic arm of unfolded protein response (CHOP) | CHO-CHOP luciferase reporter, UPR activation, luminescence; percent of tunicamycin response over DMSO baseline | activation, % at 10 µM | 0.34% of 330,000 active | AID 449763;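 active = at 10 µM dose, activation of 40% or more, normalized to positive control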;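 note: 100% = tunicamycin at 10 µg/mL and 0% = DMSO alone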
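measured by = luciferase luminescence | assay system = CHO-CHOP cells, stable luciferase reporter of PERK-eIF2a-CHOP signalling | amount = 500 reporter cells seeded per well | timing = 6 h compound exposure at 37 °C after overnight seeding | controls = positive tunicamycin 10 µg/mL, negative DMSO alone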
H9c2 protect – myocardial damage modulation in H9c2 cells; H9c2 cardiomyocytes, H2O2 injury protection, ATPLite, 2 h; protection from H2O2 cell death, % at 20 µM; 0.63% of 360,000 active; AID 588492;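 active = compounds giving at least 50% protection of heart cells from peroxide-induced death in the single-dose screen, raw or plate-pattern-corrected value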;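 note: 0% = DMSO wells with peroxide and 100% = DMSO wells without peroxide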
UPR XBP1 act – activators of adaptive arm of unfolded protein response (XBP1); CHO-XBP1 luciferase reporter, IRE1-XBP1 UPR activation, luminescence; percent of tunicamycin response, DMSO as zero; activation, % at 20 µM; 0.33% of 330,000 active; AID 463104;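 active = versus positive control, 20 µM dose yields 30% or more activation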;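 note: 100% = tunicamycin at 10 µg/mL and 0% = DMSO only wells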
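Assay system: IRE1-XBP1 luciferase reporter CHO line. Input: 1000 cells/well. Buffer or medium: F12 with 10% serum. Doses: 20 µM, 1% DMSO. Times: overnight seeding at 37 °C, 6 h compound treatment at 37 °C. Technique: Steady-Glo luciferase glow luminescence, 10 min after reagent addition.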
hiPSC survival – increases survival of single human iPS cells; hiPSC single-cell survival, ATPlite luminescence; 100% = ROCK inhibitor wells, 0% = DMSO; survival enhancement, % at 20 µM; 0.044% of 360,000 active; in the data active = survival enhancement above about 18%;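 note: cells exposed to compounds for 16 hours before the ATP read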
CHOP inhibitor – blocks CHOP induction under ER stress. CHO-K1 CHOP-promoter luciferase, tunicamycin-induced, 15-18 h. inhibition, % at 10 µM. 3.8% of 220,000 active. AID 2732;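 active = compounds that reduced the stress-induced luciferase reporter signal by more than about 70% of percent inhibition, limit read from the data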;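 note: 0% = tunicamycin plus vehicle and 100% = wells without tunicamycin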
CHOP inh conf – confirmation of CHOP induction inhibitors; shares compounds with CHOP inhibitor; CHO-CHOP promoter luciferase reporter, tunicamycin-induced, luminescence; inhibition, % at 10 µM; 45% of 2,100 active;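 active = mean of three repeat readings of reporter signal inhibition above a set limit, cut at about 70% in these data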;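 note: 0% = tunicamycin plus vehicle and 100% = wells lacking tunicamycin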
* = called active by the depositor; . = no result shown. The entries come from a sample that favours hits as a whole.

SMILES | UPR CHOP act | H9c2 protect | UPR XBP1 act | hiPSC survival | CHOP inhibitor | CHOP inh conf
CCS(=O)(=O)c1ncc(Cl)c(C(=O)Nc2ccc(C)cc2)n1 | 12 | -20 | -10 | 1 | . | .
O=C(N/N=C/C=C/c1ccccc1)NC1CCCCC1 | 1 | -3 | 0 | 2 | 101* | 20
NC(N)=N/N=C/c1ccc(OCc2ccccc2Cl)cc1 | 5 | -26 | 6 | -6 | 97* | -14
CCOC(=O)c1ccc(Nc2ccc(-c3ccc(OC)c(OC)c3)nn2)cc1 | 3 | 4 | 7 | 5 | 102* | 13
Cc1c(-c2nc(N)nc(Nc3ccc(F)cc3)n2)oc2ccccc12 | 5 | 8 | 7 | 4 | 106* | 40
CC1=C(C)/C(=N\OC(=O)/C=C/c2ccccc2)C=CC1=O | 2 | -31 | -9 | -5 | 104* | -143
O=C(Nc1nnc(-c2ccc(Cl)cc2)o1)Nc1ccccc1Cl | 3 | -5 | 0 | 0 | 45 | .
CC(=O)c1c(C(C)=O)c(C)n(-c2cccc([N+](=O)[O-])c2)c1C | 2 | 7 | 2 | -1 | 7 | .
CC(=O)Nc1sc2c(c1C(c1cccc(Cl)c1)N1CCN(CCO)CC1)CCCC2 (stereo not given) | 1 | 14 | 0 | 2 | 38 | .
Cc1cc(/C(=N/O)C(C)(C)NO)ccc1Cl | 0 | 3 | 2 | -2 | 102* | -76
COc1ccccc1N1CCN(C(=O)c2ccc3ncsc3c2)CC1 | . | -4 | . | -1 | . | .
Cc1cc2cc(C=C(C#N)C#N)c(Cl)nc2cc1C | 10 | 0 | -2 | -4 | 97* | 2
O=C(Nc1ccc(Cl)cc1)N1CCC(c2nc(-c3ccc(F)cc3)no2)CC1 | 1 | -13 | -1 | 1 | 104* | 4
CCc1ccccc1NC(=O)CN(C)C(=O)COC(=O)c1c(Cl)cccc1Cl | -1 | -5 | -1 | 0 | . | .
Cc1ccc(C(C(=O)NCc2ccco2)N(C(=O)CNC(=O)c2cccs2)c2c(C)cccc2C)cc1 (stereo not given) | 5 | 15 | 19 | -2 | 101* | 80*
CCCc1cc(-c2nc(N)ncc2-c2ccc3c(c2)OCCCO3)c(O)cc1OC | 1 | -19 | 4 | 6 | 106* | 122*
Cc1ccc(NCC(=O)N/N=C/c2cccc(Oc3ccccc3)c2)cc1 | 2 | -10 | -3 | 0 | 101* | 85*
C[C@@H]1CN([C@H](C)CO)C(=O)CCCn2nncc2CO[C@@H]1CN(C)S(=O)(=O)c1ccc(-n2cccn2)cc1 | . | 7 | . | 0 | . | .
COc1ccc(/C=C2\SC(=S)N(CCCC(=O)Nc3ccc(O)cc3)C2=O)cc1 | -7 | -20 | -2 | 0 | 99* | 112*
O=C(Nc1ccc([N+](=O)[O-])cc1)Nc1ccc(OC(F)F)c(Cl)c1 | . | -14 | . | 2 | 106* | 125*
CC1=C(C(=O)N2CCOCC2)CC(CC(=O)NCCN2CCOCC2)C(=O)N1Cc1ccccc1 (stereo not given) | . | -1 | . | 0 | . | .
O=C(CSc1nc2[nH]ncc2c(=O)[nH]1)Nc1cc(C(F)(F)F)ccc1Cl | . | 3 | . | -1 | . | .
CCN(CC)C(=O)c1cccc(-c2csc(C(C)(NC(C)=O)c3ccc(OC)cc3)n2)c1 (stereo not given) | . | -1 | . | -2 | . | .
CN1CCn2cnc(C(=O)NCCCCCNC(=O)OC(C)(C)C)c2C1=O | . | -8 | . | 2 | . | .
COc1cc2ccnc(C=NO)c2cc1OC | . | 16 | . | 1 | . | .
SMILES | UPR CHOP act | H9c2 protect | UPR XBP1 act | hiPSC survival | CHOP inhibitor | CHOP inh conf
Cc1cccc(NS(=O)(=O)c2ccc(C3CCCCC3)cc2)c1 | -1 | -41 | 3 | -2 | 107* | 132*
CCCCNS(=O)(=O)c1ccc2nc(-c3cccnc3)cc(C(=O)NC3CCCC3)c2c1 | 4 | -3 | 5 | -1 | 102* | 107*
COc1ccc(CN(C)C(=O)Cc2ccc(OC)c(S(=O)(=O)N3CCOCC3)c2)cc1 | 0 | 2 | 0 | 0 | . | .
COc1cc2c3c(c1)-c1c(sn(-c4cc(OC)ccc4OC)c1=S)C(C)(C)N3C(=O)C2=O | 2 | -11 | 1 | -1 | 2 | .
CC(C)=C1C2CCC1C(C(=O)Nc1sc(C)c(-c3ccc(C(C)C)cc3)c1C(N)=O)C2C(=O)O (stereo not given) | 0 | -4 | -6 | 0 | 103* | 100*
Fc1cc(F)c2nc(Nc3nc4cc5c(cc4s3)OCO5)sc2c1 | . | -2 | . | -3 | 109* | 84*
c1ccc(-c2cc3nc(NCc4cccs4)nc(NCc4ccc5occc5c4)c3s2)cc1 | . | -5 | . | -2 | . | .
CC(C)(C)OC(=O)NCc1ccc(CNC(=O)c2[nH]cnc2C(=O)NCC(=O)OCc2ccccc2)cc1 | 1 | 39 | -3 | 0 | . | .
CCOC(=O)Cc1c(C)nc2cc(-c3ccc(Cl)cc3)[nH]n2c1=O | 2 | -4 | -1 | -1 | -14 | .
CCCC(=O)OCCNc1cc(Sc2nc3ccccc3[nH]2)c2nonc2c1[N+](=O)[O-] | 31 | -18 | -9 | -1 | 110* | 138*
Cn1cc(Cc2ccccc2)c(=O)c(Cc2ccccc2)c1 | . | 3 | . | -2 | . | .
CN(CC1CCCO1)S(=O)(=O)c1ccc(C(=O)Nc2ccccc2F)cc1 (stereo not given) | -2 | 3 | -4 | 1 | . | .
Cc1cc(C(=O)COC(=O)c2ccccc2O)c(C)n1Cc1cccs1 | -8 | -21 | -6 | -4 | 109* | 111*
CC1=C/C(=N\OS(=O)(=O)c2ccccc2)C(C)=CC1=O | -11 | -17 | -6 | -5 | 111* | 128*
O=S(=O)(c1ccccc1F)N1CCN(CCOc2ccccc2)CC1 | 1 | 3 | -2 | 0 | . | .
Cc1ccc2nc(-c3ccc(F)cc3)c(CC3CCCCC3)n2c1 | . | . | . | 0 | . | .
COc1ccc(NC(=O)C2(C)CCN2C(=O)c2ccc(C(C)(C)C)cc2)cc1OC (stereo not given) | . | -25 | . | 0 | . | .
O=C(Cc1csc(Nc2nc(=S)[nH]c3ccccc23)n1)N1CCN(c2cccc(C(F)(F)F)c2)CC1 | 2 | 11 | 4 | 0 | 107* | 66
CC(C)C[C@@H](CN1CCC[C@H]1CN1C(=O)C(=O)NC[C@@H]1Cc1ccccc1)N1C[C@H](Cc2ccccc2)N(CC2CCCCCC2)C(=O)C1=O | . | . | . | -1 | . | .
CC(C)C[C@H](NC(=O)c1[nH]cnc1C(=O)Nc1ccccc1)C(=O)OC(C)(C)C | 1 | 14 | 5 | -2 | 106* | 112*
O=C(NC(c1ccccc1)c1c(O)ccc2ccccc12)c1ccccc1Cl (stereo not given) | 0 | -18 | -2 | 0 | 107* | 125*
O=C(Nc1ccc(Oc2ccccc2)cc1)C1CCN(c2c3c(nc4ncnn24)CCC3)CC1 | 7 | -16 | 7 | 11 | 104* | 92*
N#C/C(=C/c1ccc(F)cc1)S(=O)(=O)c1ccccc1 | 0 | -1 | -3 | 0 | 10 | .
